Measurements gathered from unrelated publications.
Target: Cyclin-G-associated kinase (GAK, Homo sapiens, UniProt O14976)
One construct used (O14976 1-1311): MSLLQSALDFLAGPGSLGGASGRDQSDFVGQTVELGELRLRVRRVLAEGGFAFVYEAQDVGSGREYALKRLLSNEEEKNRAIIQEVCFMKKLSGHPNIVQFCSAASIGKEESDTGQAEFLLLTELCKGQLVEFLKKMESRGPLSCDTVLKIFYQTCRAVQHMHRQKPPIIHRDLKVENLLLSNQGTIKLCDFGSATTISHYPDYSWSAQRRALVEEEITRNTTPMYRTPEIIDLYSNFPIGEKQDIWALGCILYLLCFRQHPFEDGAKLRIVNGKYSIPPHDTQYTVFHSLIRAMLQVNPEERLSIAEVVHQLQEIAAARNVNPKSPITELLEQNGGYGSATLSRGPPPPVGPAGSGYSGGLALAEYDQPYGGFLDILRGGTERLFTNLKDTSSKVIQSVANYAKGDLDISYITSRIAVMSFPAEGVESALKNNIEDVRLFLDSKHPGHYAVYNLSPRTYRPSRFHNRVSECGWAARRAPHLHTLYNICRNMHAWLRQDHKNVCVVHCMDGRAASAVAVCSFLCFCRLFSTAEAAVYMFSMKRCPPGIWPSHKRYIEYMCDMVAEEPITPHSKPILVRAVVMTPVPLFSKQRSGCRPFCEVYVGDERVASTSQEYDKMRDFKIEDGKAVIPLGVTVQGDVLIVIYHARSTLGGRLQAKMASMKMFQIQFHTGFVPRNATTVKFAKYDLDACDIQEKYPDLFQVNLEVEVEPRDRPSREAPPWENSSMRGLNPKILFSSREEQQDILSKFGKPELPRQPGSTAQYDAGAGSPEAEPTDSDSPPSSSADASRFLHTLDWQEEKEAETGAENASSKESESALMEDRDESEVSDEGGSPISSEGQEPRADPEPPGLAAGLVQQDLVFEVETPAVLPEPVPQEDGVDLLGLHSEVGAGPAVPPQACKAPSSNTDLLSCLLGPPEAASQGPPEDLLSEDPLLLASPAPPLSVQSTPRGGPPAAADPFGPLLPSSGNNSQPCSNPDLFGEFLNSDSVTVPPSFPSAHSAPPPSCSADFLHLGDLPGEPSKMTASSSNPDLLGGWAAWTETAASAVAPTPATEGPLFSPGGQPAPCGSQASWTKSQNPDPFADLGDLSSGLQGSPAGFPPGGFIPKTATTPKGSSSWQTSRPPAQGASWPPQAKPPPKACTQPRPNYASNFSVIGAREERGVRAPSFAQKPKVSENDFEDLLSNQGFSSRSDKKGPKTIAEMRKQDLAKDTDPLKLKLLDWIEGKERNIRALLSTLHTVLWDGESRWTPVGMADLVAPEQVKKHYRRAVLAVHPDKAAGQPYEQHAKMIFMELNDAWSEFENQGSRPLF

For CO[C@@H]1[C@H](N(C)C(=O)c2ccccc2)C[C@H]2O[C@]1(C)n1c3ccccc3c3c4c(c5c6ccccc6n2c5c31)C(=O)NC4, the inhibition was 74% (enzyme activity, inhibitor; 1 µM).
The remaining binding of CN1CCN(C(=O)c2ccc(NC(=O)Nc3ccc(N(C)c4ccnc(Nc5ccc(CS(C)(=O)=O)cc5)n4)cc3)cc2)CC1 is reported as 18% (binding, competition with immobilised ligand; 1 µM).
C#Cc1cc(-c2cc(Nc3nc(N[C@@H](C)c4ccc(F)cn4)ncc3Cl)n[nH]2)ccc1C=O gave an inhibition of 18.7% (enzyme activity, inhibitor; 0.2 µM).
CCCCC(=O)Nc1ccc(-c2ccc3ncn(CCC)c(=O)c3c2)cn1 gave a remaining binding of 100% (binding, competition with immobilised ligand; 0.5 µM).
The remaining binding of C1=C/COCc2cc(ccc2OCCN2CCCC2)Nc2nccc(n2)-c2cccc(c2)COC/1 is reported as 31% (binding; 0.1 µM).
For Cc1cc(O)c(-c2ccc([C@@H](C)CN(C)C)cc2)c2c1[nH]c(=O)c1sccc12, the inhibition was 0.133% (enzyme activity, inhibitor; 0.1 µM).
C=CC(=O)N1CCC([C@@H]2CCNc3c(C(N)=O)c(-c4ccc(Oc5ccccc5)cc4)nn32)CC1 gave an inhibition of 20% (enzyme activity, inhibitor; 1 µM).
The remaining binding of Cc1ccc(NC(=O)c2ccnc(C(F)(F)F)c2)cc1-c1cc(OCCO)nc(N2CCOCC2)c1 is reported as 95% (binding, competition with immobilised ligand; 1 µM).
The activity vs control of CC(C)S(=O)(=O)c1ccc2nccc(Nc3ccc4sc(C5CCCC5)nc4c3)c2c1 is reported as 101% (enzyme activity, inhibitor; 1 µM).
